Data on seven compounds can be found in PMC8851646 (ACS Omega, 2022).

The term MIC denotes the lowest concentration found to suppress growth.

Values after ≈ are worked out from the molar mass of the structure shown. Where two headings read alike, the source gives them in different places.

Data set [1] has as its system K. pneumoniae NB29017 co-cultured with T. pyriformis. As to the kind of experiment: T. pyriformis/K. pneumoniae. In kind it is cell-based, Klebsiella pneumoniae.
The test system of data set [2] is K. pneumoniae NB29017. As to the kind of experiment: Qualitative inhibition of mucoid appearance of colonies on solid LB agar. It counts as cell-based, Klebsiella pneumoniae. The conditions noted are these: 4 fully mucoid, 0 nonmucoid, by eye. The method in brief:
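Test compound dissolved in DMSO (12.8 mg/mL stock) and mixed into melted LB agar at 0–16 μg/mL final, then set in six-well plates. Mucoid wild-type NB29017 streaked for single colonies in each well. Plates incubated 18 h at 37 °C, then 2 h at 4 °C. Mucoid appearance scored by eye from 0 (none) to 4 (normal hypermucoid).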

In data set [3] the test system is K. pneumoniae NB29017. As to the kind of experiment: Electron microscopy of cell surface material. It counts as cell-based, Klebsiella pneumoniae. The following applies: grown in SM medium with 32 μg/mL compound. The method in brief:
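K. pneumoniae NB29017 grown overnight with shaking at 37 °C in 10 mL SM medium, with or without test compound at 32 μg/mL. Diluted 1:50 into the same medium and grown to OD600 of about 2. Cells pelleted at 3000g and washed in Na-cacodylate pH 7.2. Fixed 2 h at 4 °C (2.5% glutaraldehyde, 1% tannic acid, 0.1 M Na-cacodylate, pH 7.2). Pelleted, taken up in cacodylate buffer and examined by electron microscopy.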

In data set [4] the test system is K. pneumoniae wbbM mutant (NB29018) co-cultured with T. pyriformis. Nature of the data set: Tp/Kp co-culture assay with cell surface-defective wbbM mutant. The following applies: Tp threshold 4625–18,500 Tp/mL. In kind it is cell-based, Klebsiella pneumoniae.
Data set [5] relates to P. aeruginosa. The conditions noted are these: against P. aeruginosa; cited from earlier work.
Data set [6] is described as follows: Compound stability, LC-MS of freshly dissolved powder. In kind it is physicochemical. The following applies: impure by LC–MS from freshly dissolved powder.
For data set [7], the system named is Staphylococcus aureus. As to the kind of experiment: Antibacterial MIC, Gram-positive control. In kind it is cell-based. The conditions noted are these: read-out: MIC Sa.
Data set [8] is described as follows: Cytotoxicity in K562 cells. In kind it is cell-based. The following applies: human.
Data set [9] is described as follows: Red blood cell hemolysis. It counts as cell-based, sheep. The following applies: sheep, erythrocytes from defibrinated sheep blood, pH 7.5.
For data set [10], the system named is erythrocytes from defibrinated sheep blood. As to the kind of experiment: Red blood cell hemolysis. It counts as cell-based. The following applies: Table 1; concentration causing 50% hemolysis.
Data set [11] has as its target T1, P. aeruginosa LpxC (Pseudomonas aeruginosa, UniProt P47205).
T1 sequence (P47205 1-303): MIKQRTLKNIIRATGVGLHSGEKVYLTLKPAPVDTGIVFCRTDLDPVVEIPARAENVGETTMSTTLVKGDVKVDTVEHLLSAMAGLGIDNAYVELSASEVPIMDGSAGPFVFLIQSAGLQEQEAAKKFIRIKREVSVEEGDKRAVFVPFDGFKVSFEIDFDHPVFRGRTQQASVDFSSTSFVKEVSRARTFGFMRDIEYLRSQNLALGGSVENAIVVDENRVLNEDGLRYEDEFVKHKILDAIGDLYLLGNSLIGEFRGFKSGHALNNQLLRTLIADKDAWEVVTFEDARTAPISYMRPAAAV
Nature of the data set: Inhibition of purified LpxC enzyme. In kind it is biochemical.

For data set [12], the system named is K. pneumoniae NB29017. As to the kind of experiment: Kp-only counterscreen for direct antibacterial activity. It counts as cell-based. The conditions noted are these: Klebsiella pneumoniae, NB29017, read-out: IC50 for Kp only, hit from the HTS. In general terms: A counterscreen serves to expose hits that act by an unwanted route or on another target.
Data set [13] deals with K. pneumoniae (Kp). As to the kind of experiment: Antibacterial MIC, broth. It counts as cell-based. The following applies: Klebsiella pneumoniae, read-out: MIC, broth-based.
Data set [14] deals with K. pneumoniae NB29017. As to the kind of experiment: Agar MIC. It counts as cell-based. The following applies: Klebsiella pneumoniae, NB29017, read-out: agar MIC.
Where [15] appears, read: read-out: Tp/Kp IC50, Table 2; expressed as μg/mL for comparison to agar values.
Setting [16] is: read-out: IC50 Tp/Kp, Table 1; freshly dissolved powder, top concentration 20 μM.
Setting [17] is: read-out: Tp/Kp IC50, archived powder, side by side on the same assay plate, Tp set at 25000.
[18] abbreviates: read-out: Tp/Kp IC50, resynthesis batch, side by side on the same assay plate, Tp set at 25000.

Turning to `C=CCSc1nnc(C)c(O)n1` [D1, C=CCSc1nnc(C)c(O)n1, reference compound], the IC50 in [1] (read-out: Tp/Kp IC50, D1 control on the same plate, Tp set at 25000) is 2320 nM; in [1] (read-out: Tp/Kp IC50, D1 control on the same plate; Tp set at 25000), 2730 nM; in [1] (setting [15]) it was 0.54 µg/mL; in [1] (read-out: median IC50 for D1 across 28 hit confirmation runs, standard deviation of 0.3) it was 2000 nM. The “qualitative score on solid medium” value is recorded as 4 in [2] (2 μg/mL compound in agar), 3 in [2] (4 μg/mL compound in agar), “slight” in data set [2] (8 μg/mL compound in agar) and 1 in data set [2] (16 μg/mL compound in agar). Further, in [3], the “surface polysaccharide material by electron microscopy” value was “largely devoid of this”. In addition, the “activity in the Tp/Kp wbbM assay” value in data set [4] is listed as “largely retained”. In addition, the “efficacy in an animal model of infection” value in data set [5] is given as “efficacy”.

Consider `CCOC(=O)/C(=N\NC(N)=S)c1cccs1` [compound 25, CCOC(=O)/C(=N\NC(N)=S)/C1=CC=CS1], for which the stability result in data set [6] is reported as “unstable”.

For the compound `COc1ccc(-c2csc(NC(=O)c3ccc(C(=O)Nc4nc(-c5ccc(OC)c(OC)c5)cs4)s3)n2)cc1OC` [compound 62, COc1ccc(cc1OC)C5=CSC(NC(=O)C2=CC=C(S2)C(=O)NC3=NC(=CS3)c4cc(OC)c(cc4)OC)=N5], the IC50 is 1 nM in data set [1] (setting [16]); 0.001 µg/mL in [1] (setting [15]); 1.7 nM in data set [1] (setting [17]); 0.67 nM in [1] (setting [18]); greater than 210000 nM in data set [8]. The MIC in data set [7] is greater than 32 µg/mL. Further, the hemolysis at 1 h in data set [9] is 11.7%. Besides, the “qualitative score on solid medium” value was determined as 2 in data set [2] (1 μg/mL compound in agar); 0 in [2] (2 μg/mL compound in agar); 0 in [2] (4 μg/mL compound in agar); 0 in data set [2] (8 μg/mL compound in agar); 0 in [2] (16 μg/mL compound in agar). Further, the “surface polysaccharide material by electron microscopy” value in data set [3] is given as “devoid of any surface material”. Moreover, the “activity in the Tp/Kp wbbM assay” value in [4] is “retained potency”.

Consider `COc1ccc2nc(NC(=O)c3cc(=O)c4ccccc4o3)sc2c1` [compound 63, COc4ccc3N=C(NC(=O)C2=CC(=O)c1ccccc1O2)Sc3c4], for which the IC50 in [1] (setting [16]) is 110 nM; in data set [1] (setting [15]) it was 0.04 µg/mL; in data set [8] it was 34400 nM. The minimum inhibitory concentration (MIC) in [7] is greater than 128 µg/mL. The compound further had a hemolysis at 1 h in data set [9] of 8.3%. Besides, the “RBC hemolysis (HC50)” value in data set [10] turned out to be 64 µM. The “qualitative score on solid medium” value in data set [2] (1 μg/mL compound in agar) is 1; in data set [2] (2 μg/mL compound in agar), 0; in [2] (4 μg/mL compound in agar), 0; in data set [2] (8 μg/mL compound in agar), 0; in data set [2] (16 μg/mL compound in agar), 0.

For `CCOC(=O)c1ccc2nc(NC(=O)c3cccs3)sc2c1` [compound 64, CCOC(=O)c3ccc2N=C(NC(=O)C1=CC=CS1)Sc2c3], the IC50 in data set [1] (setting [16]) is 120 nM; in data set [1] (setting [15]), 0.04 µg/mL; in data set [1] (setting [17]), 362 nM; in data set [1] (setting [18]) it was 186 nM; in [8], greater than 386000 nM. The MIC in [7] was greater than 128 µg/mL. The same compound registered a hemolysis at 1 h in data set [9] of 14.9%. Also, the “qualitative score on solid medium” value in data set [2] (1 μg/mL compound in agar), in [2] (2 μg/mL compound in agar), in data set [2] (4 μg/mL compound in agar), in data set [2] (8 μg/mL compound in agar) and in [2] (16 μg/mL compound in agar) was 0 each time. For the same compound, in data set [4], the “activity in the Tp/Kp wbbM assay” value is reported as “retained potency”.

As for `CC(C)(N)C(NC(=O)c1ccc(OCC#CC2CC2)cc1)C(=O)NO` (stereo not shown) [compound 180, CC(C)(N)C(NC(=O)c1ccc(cc1)OCC#CC2CC2)C(=O)NO], the IC50 is 1140 nM in data set [1] (setting [16]), 69400 nM in data set [8] and 40 nM in data set [11]. Besides, the MIC in data set [7] is greater than 128 µg/mL.

For the compound `O=CN(O)CCCP(=O)(O)O` [fosmidomycin], the IC50 is less than 78.1 nM in data set [1] (read-out: IC50 for Tp/Kp, hit from the HTS) and greater than 20000 nM in [12]. Moreover, the MIC in data set [13] is greater than 128 µg/mL; in data set [14], 0.5 µg/mL (≈ 2.73 µM).
